Measured values published in ChEMBL document CHEMBL1126168, “Benzazepinone calcium channel blockers. 3. Synthesis and structure-activity studies of 3-alkylbenzazepinones” (J Med Chem, 1992).

Legend:
[1] = (§1) In vitro inhibition [3H]diltiazem binding to calcium channels in isolated guinea pig skeletal muscle microsomal preparations; type: microsomes, Cavia porcellus, Muscle tissue, Microsome
[2] = species: Oryctolagus cuniculus; assay: In vitro evaluation for the vasorelaxant effects in circumferential strips of potassium-depolarized rabbit aorta. (IC50 in rabbit aorta strips contracted with KCl); type: functional
[3] = In vivo evaluation for the percentage decrease in blood pressure at 135 umol/kg administered through oral route in spontaneously hypertensive rats and observed for 12-18 h; type: functional, Rattus norvegicus
How it was run: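 Spontaneously hypertensive rats, n = 5, dosed orally at 135 μmol/kg; blood pressure followed and reported as percent decrease over the 0-6, 6-12 and 12-18 h intervals after dosing.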

[4] = In vivo evaluation for the percentage decrease in blood pressure at 45 umol/kg administered through oral route in spontaneously hypertensive rats and observed for 0-6 h
[5] = In vivo evaluation for the percentage decrease in blood pressure at 45 umol/kg administered through oral route in spontaneously hypertensive rats and observed for 6-12 h
[6] = In vivo evaluation for the percentage decrease in blood pressure at 45 umol/kg administered through oral route in spontaneously hypertensive rats and observed for 12-18 h
[7] = species: Cavia porcellus; assay: as §1; type: microsomes; details: Muscle tissue, Microsome, concentration not given here

Structure (SMILES)	Kd [1] [nM]	IC50 [2] [nM]	Decrease [3] [%]	Decrease [4] [%]	Decrease [5] [%]	Decrease [6] [%]	inhibition [7] [%]
COc1ccc([C@@H]2Cc3cc(Cl)ccc3N(CCN(C)C)C(=O)[C@@H]2C)cc1	670	150	11	12	13	–	–
COc1ccc([C@@H]2Sc3cc(Cl)ccc3N(CCN(C)C)C(=O)[C@@H]2OC(C)=O)cc1 [CLENTIAZEM]	–	100	–	29	16	22	–
COc1ccc([C@@H]2Cc3c(cccc3C(F)(F)F)N(CCN(C)C)C(=O)[C@@H]2OC(C)=O)cc1	–	–	–	17	12	12	–
CCC[C@H]1C(=O)N(CCN(C)C)c2ccc(C(F)(F)F)cc2C[C@H]1c1ccc(OC)cc1.Cl	–	1200	8	6	5	–	–
COc1ccc([C@@H]2Cc3c(cccc3C(F)(F)F)N(CCN(C)C)C(=O)[C@H]2C)cc1	–	–	–	24	23	17	–
CC[C@H]1C(=O)N(CCN(C)C)c2cccc(C(F)(F)F)c2C[C@H]1c1ccc(OC)cc1.Cl	–	–	15	24	19	–	–
COc1ccc([C@@H]2Cc3cc(C(F)(F)F)ccc3N(CCN(C)C)C(=O)[C@@H]2C)cc1.Cl	–	1230	25	23	23	–	–
C=CC[C@H]1C(=O)N(CCN(C)C)c2ccc(Cl)cc2C[C@H]1c1ccc(OC)cc1	5040	160	25	23	23	–	–
CCC[C@H]1C(=O)N(CCN(C)C)c2cccc(C(F)(F)F)c2C[C@H]1c1ccc(OC)cc1.Cl	–	–	–	14	19	24	–
COc1ccc([C@@H]2Cc3c(ccc(SC)c3OC)N(CCN(C)C)C(=O)[C@@H]2C)cc1.Cl	–	70	14	18	15	–	–
COc1ccc([C@@H]2Cc3c(cccc3C(F)(F)F)N(CCN(C)C)C(=O)[C@@H]2Cc2ccccc2)cc1	–	–	6	14	8	–	–
CCC[C@H]1C(=O)N(CCN(C)C)c2ccccc2C[C@H]1c1ccc(OC)cc1.Cl	250	–	12	10	11	–	–
C=CCC1C(=O)N(CCN(C)C)c2cccc(C(F)(F)F)c2CC1c1ccc(OC)cc1.Cl (centres undefined)	–	100	–	24	27	29	–
COc1ccc([C@@H]2Cc3c(cccc3C(F)(F)F)N(CCN(C)C)C(=O)[C@@H]2C)cc1	–	80	22	28	22	–	90
COc1ccc([C@@H]2Cc3c(ccc(Br)c3OC)N(CCN(C)C)C(=O)[C@@H]2C)cc1.Cl	120	90	14	9	12	–	–
CC[C@H]1C(=O)N(CCN(C)C)c2ccc(Cl)cc2C[C@H]1c1ccc(OC)cc1	–	280	21	20	22	–	–
COc1ccc([C@@H]2Cc3ccccc3N(CCN(C)C)C(=O)[C@@H]2C)cc1.Cl	–	1100	8	6	4	–	–
COc1ccc([C@@H]2Cc3c(cccc3C(F)(F)F)N(CCN(C)C)C(=O)[C@H]2C)cc1.Cl	–	–	8	12	9	–	–
COc1ccc([C@@H]2Cc3c(OC)cccc3N(CCN(C)C)C(=O)[C@@H]2C)cc1.Cl	400	–	8	7	10	–	–
C=CC[C@H]1C(=O)N(CCN(C)C)c2ccc(C(F)(F)F)cc2C[C@H]1c1ccc(OC)cc1.Cl	–	240	–	23	28	30	–
C=CC[C@H]1C(=O)N(CCN(C)C)c2ccccc2C[C@H]1c1ccc(OC)cc1.Cl	–	–	18	25	23	–	–
CC[C@H]1C(=O)N(CCN(C)C)c2cccc(Cl)c2C[C@H]1c1ccc(OC)cc1	–	80	–	14	18	7	–
C=CC[C@H]1C(=O)N(CCN(C)C)c2cccc(C(F)(F)F)c2C[C@H]1c1ccc(OC)cc1.Cl (relative stereo)	–	77	27	33	32	–	–
